Each block holds one compound with its values, some of them ahead of it.
Assays:
[1] = system: OCI-AML-3; test: Antiproliferative activity against human OCI-AML3 cells after 72 hrs by MTT assay; assay type: functional, cell-based; conditions: OCI-AML-3, 72 h
[2] = system: MM1.S; test: Antiproliferative activity against human MM1S cells after 72 hrs by MTT assay; assay type: functional, cell-based
[3] = system: OCI-AML2; test: Antiproliferative activity against human OCI-AML2 cells after 72 hrs by MTT assay; assay type: functional, cell-based; conditions: OCI-AML2, 72 h
[4] = system: MV4-11; test: Antiproliferative activity against human MV4-11 cells after 72 hrs by MTT assay; assay type: functional, cell-based; conditions: MV4-11, 72 h
[5] = target: T1, PI3-kinase p110-alpha/p85-alpha (Homo sapiens) (UniProt P27986+P42336); test: Inhibition of recombinant human full length N-terminal His-tagged/untagged p110alpha/p85alpha expressed in baculovirus expression system at 100 nM using PIP2 as substrate after 1 hr by Kinase-Glo reagent-based assay relative to control
Outline: (§1)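 PI3Kα (p110α/p85α) incubated with PIP2 substrate and ATP in kinase buffer for 1 h at room temperature. Kinase-Glo reagent was then added for 15 min before luminescence read-out. Inhibition rate at 100 or 1000 nM is the mean of at least two experiments.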

[6] = system: HCT-116; test: Antiproliferative activity against human HCT116 cells after 72 hrs by MTT assay; assay type: functional, cell-based; conditions: HCT-116, 72 h
[7] = system: Raji; test: Antiproliferative activity against human Raji cells after 72 hrs by MTT assay; assay type: functional, cell-based
Outline: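 Log-phase cells were plated at 10000-15000 per well and exposed to serial concentrations after 24 h for 72 h. Read-out was MTT for 1-3 h, then 20% SDS overnight and absorbance at 570 nm. IC50 was calculated from growth versus untreated control, as mean ± SEM of at least three independent experiments.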

[8] = target: Serine/threonine-protein kinase mTOR (Homo sapiens, UniProt P42345); test: Inhibition of recombinant N-terminal FLAG-tagged human mTOR (1362 to end residues) using ULight-4E-BP1 (Thr37/46) peptide as substrate after 1 hr by fluorescence assay
Outline: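 mTOR enzyme, ATP, compound and ULight-4E-BP1 (Thr37/46) peptide in kinase buffer were incubated 1 h at room temperature. EDTA quench plus Eu-anti-phospho-4E-BP1 antibody was added and equilibrated 1 h. TR-FRET was read at excitation 320 or 340 nm and emission 665 nm. Curves were fitted, and values are means of at least two experiments.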

[9] = target: T1, PI3-kinase p110-alpha/p85-alpha (Homo sapiens); test: Inhibition of recombinant human full length N-terminal His-tagged/untagged p110alpha/p85alpha expressed in baculovirus expression system at 1000 nM using PIP2 as substrate after 1 hr by Kinase-Glo reagent-based assay relative to control; outline: as §1
[10] = system: MM1.S; test: Induction of apoptosis in human MM1S cells assessed as late apoptotic cells at 1 uM after 48 hrs in presence of 0.3 uM RAPA by Annexin V-FITC/propidium iodide staining-based flow cytometric analysis (reference value: 0.42%); assay type: functional
[11] = system: MV4-11; test: Induction of apoptosis in human MV4-11 cells assessed as necrotic cells at 1 uM after 48 hrs by Annexin V-FITC/propidium iodide staining-based flow cytometric analysis (reference value: 0.17%); assay type: functional
[12] = system: MM1.S; test: Induction of apoptosis in human MM1S cells assessed as late apoptotic cells at 1 uM after 48 hrs by Annexin V-FITC/propidium iodide staining-based flow cytometric analysis (reference value: 0.42%); assay type: functional
[13] = system: MM1.S; test: Induction of apoptosis in human MM1S cells assessed as necrotic cells at 1 uM after 48 hrs in presence of 0.3 uM RAPA by Annexin V-FITC/propidium iodide staining-based flow cytometric analysis (reference value: 0.32%); assay type: functional
[14] = system: MM1.S; test: Induction of apoptosis in human MM1S cells assessed as early apoptotic cells at 1 uM after 48 hrs in presence of 0.3 uM RAPA by Annexin V-FITC/propidium iodide staining-based flow cytometric analysis (reference value: 0.38%); assay type: functional
[15] = Toxicity against NOD/SCID mouse xenografted with human MM1S cells assessed as mouse survival at 50 mg/kg, po qd administered for 10 days co-treated with 25 mg/kg RAPA; assay type: organism-based; conditions: in vivo, 240 h
Outline: (§2)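 MM1S s.c. xenograft: 10^7 cells in serum-free RPMI 1640, right flank, female NOD/SCID mice aged 5-6 weeks, randomised at 100-200 mm3 (n=6 per group). Oral daily dosing used physiological saline with 2.5% DMSO and 10% cyclodextrin, pH 9; the combination was given as a suspension. Caliper measurements were taken every 2 days. Survivors were counted.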

[16] = system: MV4-11; test: Induction of apoptosis in human MV4-11 cells assessed as late apoptotic cells at 1 uM after 48 hrs by Annexin V-FITC/propidium iodide staining-based flow cytometric analysis (reference value: 5.03%); assay type: functional
[17] = system: MM1.S; test: Induction of apoptosis in human MM1S cells assessed as early apoptotic cells at 1 uM after 48 hrs by Annexin V-FITC/propidium iodide staining-based flow cytometric analysis (reference value: 0.38%); assay type: functional
[18] = system: MM1.S; test: Induction of apoptosis in human MM1S cells assessed as viable cells at 1 uM after 48 hrs in presence of 0.3 uM RAPA by Annexin V-FITC/propidium iodide staining-based flow cytometric analysis (reference value: 98.9%); assay type: functional
[19] = system: MM1.S; test: Induction of apoptosis in human MM1S cells assessed as viable cells at 1 uM after 48 hrs by Annexin V-FITC/propidium iodide staining-based flow cytometric analysis (reference value: 98.9%); assay type: functional
[20] = system: MV4-11; test: Induction of apoptosis in human MV4-11 cells assessed as viable cells at 1 uM after 48 hrs in presence of 0.3 uM RAPA by Annexin V-FITC/propidium iodide staining-based flow cytometric analysis (reference value: 84.1%); assay type: functional
[21] = system: MV4-11; test: Induction of apoptosis in human MV4-11 cells assessed as viable cells at 1 uM after 48 hrs by Annexin V-FITC/propidium iodide staining-based flow cytometric analysis (reference value: 84.1%); assay type: functional
[22] = system: MV4-11; test: Induction of apoptosis in human MV4-11 cells assessed as necrotic cells at 1 uM after 48 hrs in presence of 0.3 uM RAPA by Annexin V-FITC/propidium iodide staining-based flow cytometric analysis (reference value: 0.17%); assay type: functional
[23] = system: MV4-11; test: Induction of apoptosis in human MV4-11 cells assessed as early apoptotic cells at 1 uM after 48 hrs in presence of 0.3 uM RAPA by Annexin V-FITC/propidium iodide staining-based flow cytometric analysis (reference value: 10.7%); assay type: functional
[24] = Toxicity against NOD/SCID mouse xenografted with human MM1S cells assessed as mouse survival at 50 mg/kg, po qd administered for 10 days; assay type: organism-based; conditions: in vivo, 240 h; outline: as §2
[25] = system: MV4-11; test: Induction of apoptosis in human MV4-11 cells assessed as late apoptotic cells at 1 uM after 48 hrs in presence of 0.3 uM RAPA by Annexin V-FITC/propidium iodide staining-based flow cytometric analysis (reference value: 5.03%); assay type: functional
[26] = system: MM1.S; test: Induction of apoptosis in human MM1S cells assessed as necrotic cells at 1 uM after 48 hrs by Annexin V-FITC/propidium iodide staining-based flow cytometric analysis (reference value: 0.32%); assay type: functional
[27] = system: MV4-11; test: Induction of apoptosis in human MV4-11 cells assessed as early apoptotic cells at 1 uM after 48 hrs by Annexin V-FITC/propidium iodide staining-based flow cytometric analysis (reference value: 10.7%); assay type: functional

IC50 [1]: 8.01 nM | IC50 [2]: 52.1 nM | IC50 [3]: 3.97 nM | IC50 [4]: 5.86 nM | inhibition [5]: 69.3% | IC50 [6]: 42.9 nM | IC50 [7]: 34.8 nM | IC50 [8]: 3.1 nM | inhibition [9]: 83.4%
Compound: CCN1CCN(C(=O)Nc2ccc(-c3nc(N4CCOCC4)c4cnn(CCCCCCC(=O)NO)c4n3)cc2)CC1

Compound: O=C(CCCCCCC(=O)Nc1ccccc1)NO [VORINOSTAT]
Activity [10]: 29.7% | Activity [11]: 3.51% | Activity [12]: 11.8% | Activity [13]: 1.74% | Activity [14]: 15% | Activity [15]: Non-Toxic | Activity [16]: 37.9% | Activity [17]: 9.68% | Activity [18]: 53.6% | Activity [19]: 75.4% | Activity [20]: 17.1% | Activity [21]: 18.6% | Activity [22]: 3.48% | Activity [23]: 37% | Activity [24]: Non-Toxic | Activity [25]: 42.4% | Activity [26]: 3.04% | Activity [27]: 40%

Reference: ChEMBL document CHEMBL4411315, “Discovery of Novel Dual Histone Deacetylase and Mammalian Target of Rapamycin Target Inhibitors as a Promising Strategy for Cancer Therapy” (J Med Chem, 2019)
